Source: ChEMBL document CHEMBL3286372, “Design, synthesis and structure-activity relationship of novel semi-synthetic flavonoids as antiproliferative agents” (2014)

Key:
KM12 = experiment: Growth inhibition of human KM12 cells after 48 hrs by coulter counting analysis; format: functional; conditions: KM12, 48 h
Method in brief: (§1)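 NCI five-dose screen at 0.01-100 µM, diluted from DMSO stocks in buffered saline (final DMSO <1%). Cells at 6×10^4 cells/ml in RPMI 1640 with 10% FBS, in duplicate wells, at 37 °C under 5% CO2 for 48 h. Cells diluted tenfold in saline and Coulter-counted. GI50, TGI and LC50 taken from log concentration-growth inhibition curves.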

K562 = experiment: Growth inhibition of human K562 cells after 48 hrs by coulter counting analysis; format: functional; conditions: K562, 48 h; method in brief: as §1
[1] = Growth inhibition of human RXF393 cells after 48 hrs by coulter counting analysis; format: functional; conditions: RXF 393, 48 h
Method in brief: (§2)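 Five-dose NCI-60 follow-up, 0.01–100 µM, made from DMSO stock in buffered saline (final DMSO <1%), in duplicate wells. Cells in RPMI 1640 with 10% FBS at 6×10^4 cells/ml, 37 °C, 5% CO2, 48 h. Cells diluted tenfold in saline, Coulter-counted and corrected for dilution. GI50, TGI and LC50 taken from log concentration–percent growth curves.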

DU-145 = experiment: Growth inhibition of human DU145 cells after 48 hrs by coulter counting analysis; format: functional; conditions: DU-145, 48 h; method in brief: as §1
MDA-MB-468 = experiment: Growth inhibition of human MDA-MB-468 cells after 48 hrs by coulter counting analysis; format: functional; conditions: MDA-MB-468, 48 h; method in brief: as §2
CCRF-CEM = experiment: Growth inhibition of human CCRF-CEM cells after 48 hrs by coulter counting analysis; format: functional; method in brief: as §1
A549 = experiment: Growth inhibition of human A549/ATCC cells after 48 hrs by coulter counting analysis; format: functional; conditions: A549, 48 h; method in brief: as §1
MDA-MB-231 = experiment: Growth inhibition of human MDA-MB-231 cells after 48 hrs by coulter counting analysis; format: functional; conditions: MDA-MB-231, 48 h; method in brief: as §1
SK-OV-3 = experiment: Growth inhibition of human SKOV3 cells after 48 hrs by coulter counting analysis; format: functional; conditions: SK-OV-3, 48 h; method in brief: as §2
[2] = Growth inhibition of human BT549 cells after 48 hrs by coulter counting analysis; format: functional; conditions: BT-549, 48 h; method in brief: as §1
IGROV-1 = experiment: Growth inhibition of human IGROV1 cells after 48 hrs by coulter counting analysis; format: functional; conditions: IGROV-1, 48 h; method in brief: as §1
[3] = Growth inhibition of human MOLT4 cells after 48 hrs by coulter counting analysis; format: functional; conditions: MOLT-4, 48 h; method in brief: as §2
MCF7 = experiment: Growth inhibition of human MCF7 cells after 48 hrs by coulter counting analysis; format: functional; conditions: MCF7, 48 h; method in brief: as §1
[4] = Growth inhibition of human OVCAR5 cells after 48 hrs by coulter counting analysis; format: functional; conditions: OVCAR-5, 48 h; method in brief: as §2
[5] = target: Cyclin-dependent kinase 4/cyclin D1 (Homo sapiens) (UniProt P11802+P24385); experiment: Inhibition of CDK4/Cyclin D1 (unknown origin) at 20 uM after 30 mins by scintillation counting analysis relative to control; format: protein-complex assay
Method in brief: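 Recombinant kinases, cloned, expressed and purified in-house. Radiometric ³³P-ATP assay with kinase at ~10-50 nM final and 1-5 µg peptide or protein substrate. Compound at 20 µM final, in duplicate. Reaction started by adding ATP, run 30 min at ambient temperature, then spotted on P81 phosphocellulose. Plates washed in 1% phosphoric acid and counted by scintillation. No-substrate blank subtracted. Result is mean % activity change versus DMSO control.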

NCI-H322M = experiment: Growth inhibition of human NCI-H322M cells after 48 hrs by coulter counting analysis; format: functional; method in brief: as §2
[6] = Growth inhibition of human OVCAR4 cells after 48 hrs by coulter counting analysis; format: functional; conditions: OVCAR-4, 48 h; method in brief: as §2
[7] = Growth inhibition of human UACC62 cells after 48 hrs by coulter counting analysis; format: functional; conditions: UACC-62, 48 h
Method in brief: (§3)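 NCI five-dose screen, 0.01-100 µM, from DMSO stocks diluted in buffer saline (final DMSO <1%). Cells grown in RPMI 1640 + 10% FBS, seeded at 6×10^4 cells/ml, in duplicate wells. Exposure 48 h at 37 °C, 5% CO2. Cells diluted 10-fold in saline and counted by Coulter counter. GI50 derived from log concentration–percent growth inhibition curves. Controls carried matching PBS/saline/DMSO.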

786-0 = experiment: Growth inhibition of human 786-0 cells after 48 hrs by coulter counting analysis; format: functional; conditions: 786-0, 48 h; method in brief: as §1
[8] = Growth inhibition of human NCI-ADR-RES cells after 48 hrs by coulter counting analysis; format: functional; method in brief: as §2
SNB-75 = experiment: Growth inhibition of human SNB75 cells after 48 hrs by coulter counting analysis; format: functional; conditions: SNB-75, 48 h; method in brief: as §2
[9] = Growth inhibition of human UO31 cells after 48 hrs by coulter counting analysis; format: functional; conditions: UO-31, 48 h; method in brief: as §3
M14 = experiment: Growth inhibition of human M14 cells after 48 hrs by coulter counting analysis; format: functional; conditions: M14, 48 h; method in brief: as §1
[10] = Growth inhibition of human Hs 578T cells after 48 hrs by coulter counting analysis; format: functional; method in brief: as §1
[11] = Growth inhibition of human HOP92 cells after 48 hrs by coulter counting analysis; format: functional; conditions: HOP-92, 48 h; method in brief: as §1
[12] = Growth inhibition of human OVCAR8 cells after 48 hrs by coulter counting analysis; format: functional; conditions: OVCAR-8, 48 h; method in brief: as §2
TK-10 = experiment: Growth inhibition of human TK10 cells after 48 hrs by coulter counting analysis; format: functional; conditions: TK-10, 48 h; method in brief: as §3

| SMILES | GI50 (KM12) [µM] | GI50 (K562) [µM] | GI50 [1] [µM] | GI50 (DU-145) [µM] | GI50 (MDA-MB-468) [µM] | GI50 (CCRF-CEM) [µM] | GI50 (A549) [µM] | GI50 (MDA-MB-231) [µM] | GI50 (SK-OV-3) [µM] | GI50 (IGROV-1) [µM] | GI50 [3] [µM] | GI50 (MCF7) [µM] | GI50 [4] [µM] | inhibition [5] [%] | GI50 (NCI-H322M) [µM] | GI50 [6] [µM] | GI50 [7] [µM] | GI50 (786-0) [µM] | GI50 [8] [µM] | GI50 (SNB-75) [µM] | also measured |
| --- | --- | --- | --- | --- | --- | --- | --- | --- | --- | --- | --- | --- | --- | --- | --- | --- | --- | --- | --- | --- | --- |
| COc1c2ccoc2c(/C=C/C=O)c2oc(-c3ccccc3)cc(=O)c12 | 16.5 | 3.21 | 4.26 | 10.7 | 7.02 | 1.85 | 21.5 | 4.1 | 6.34 | 17.5 | 2.06 | 2.72 | 22.3 | 0 | 9.69 | 3.2 | 5.45 | 26.9 | 3.01 | 8.3 | GI50 [2]: 2.88 µM; GI50 [9]: 3.63 µM; GI50 (M14): 3.32 µM; GI50 [10]: 7.2 µM; GI50 [11]: 11.5 µM; GI50 [12]: 2.86 µM |
| COc1c(C(=O)/C=C/c2ccc(Cl)cc2)c(O)c(Br)c2occc12 | 3.49 | 2.88 | 2.37 | 4.07 | 2.13 | 2.66 | 6.72 | 4.33 | 1.11 | 3.04 | 2.09 | 2.36 | 6.04 | 15 | 5.22 | 3.28 | 3.47 | 2.99 | 3.07 | 1.8 | GI50 [9]: 2.59 µM; GI50 (M14): 4.82 µM; GI50 [11]: 1.39 µM; GI50 (TK-10): 3.48 µM; GI50 [12]: 3.43 µM |
| C=CCc1c(O)c(C(=O)/C=C/c2ccc(Cl)cc2)c(OC)c2ccoc12 | 3.72 | 3.25 | 1.72 | 3.85 | 2.27 | 3.33 | 4.7 | 4.3 | 5.96 | 3.46 | 2.61 | 2.51 | 2.8 | 0 | 4.88 | 2.77 | 2.88 | 4.83 | 2.23 | 2.01 | GI50 [2]: 3 µM; GI50 [9]: 2.88 µM; GI50 (M14): 5.08 µM; GI50 [10]: 4.02 µM; GI50 [11]: 1.69 µM; GI50 (TK-10): 3.62 µM; GI50 [12]: 3.04 µM |
| C=CCc1c(O)c(C(=O)/C=C/c2ccccc2)c(OC)c2ccoc12 | 4.06 | 2.87 | 1.85 | 4.92 | 3.07 | 2.75 | 4.41 | 3.11 | 8.08 | 3.35 | 2.17 | 2.73 | 3.22 | 0 | 3.19 | 2.89 | 2.74 | 4.12 | 1.88 | 1.39 | GI50 [2]: 2.63 µM; GI50 [9]: 2.89 µM; GI50 (M14): 5.36 µM; GI50 [10]: 3.9 µM; GI50 [11]: 1.33 µM; GI50 (TK-10): 4.96 µM; GI50 [12]: 3.13 µM |
| COc1ccc(-c2cc(=O)c3c(OC)c4ccoc4c(/C=C/C=O)c3o2)cc1 | 12.3 | 2.8 | 2.15 | 4.53 | 3.58 | 1.09 | 18.5 | 4.22 | 4.73 | 13.6 | 1.84 | 1.63 | 11.7 | 0 | 5.06 | 3.8 | 1.77 | 16.8 | 2.84 | 3.13 | GI50 [2]: 2.14 µM; GI50 [9]: 3.17 µM; GI50 (M14): 2.24 µM; GI50 [10]: 10.4 µM; GI50 [11]: 16.8 µM; GI50 [12]: 2.83 µM |
